# Published values from different studies.
# Protocols differ between the studies behind these lines.
# Cell line: NCI-H322M
# Effect on: cell growth or viability
Structure (SMILES),test,setting,quantity,value
CCc1n(Cc2ccc3ccccc3n2)cc[n+]1Cc1ccc2ccccc2c1,SRB,,TGI,13.8 µM
O=C1NC(=NCc2cccs2)S/C1=C\c1ccc2ncccc2c1,,,IC50,> 10 µM
S=C([S][Au-][P+](CCCCCC[P+]([Au-][S]C(=S)n1cccn1)(c1ccccc1)c1ccccc1)(c1ccccc1)c1ccccc1)n1cccn1,SRB,,GI50,0.417 µM
COc1cc(-c2ccc(-c3ccc(C(=N)N)nc3)s2)cc(OC)c1OC,SRB,,GI50,3.23 µM
COc1ccc(C(=O)/C=C/c2cc3c(cc2Br)OCO3)cc1S(N)(=O)=O,SRB,48 h,GI50,3.8 µM
c1ccc2cc(Cn3cc[n+](Cc4ccc5ccccc5c4)c3)ccc2c1,SRB,,TGI,21.3 µM
Cc1cc(C)n(C(=S)[S][Au][PH](CCCCCC[PH]([Au][S]C(=S)n2nc(C)cc2C)(c2ccccc2)c2ccccc2)(c2ccccc2)c2ccccc2)n1,SRB,,GI50,0.423 µM
CCc1n(Cc2ccc3ccccc3n2)cc[n+]1Cc1ccc2ccccc2n1,SRB,,TGI,41.9 µM
COc1ccc(C(=O)/C=C/c2cccnc2)cc1S(N)(=O)=O,SRB,48 h,GI50,12.3 µM
COc1cccc(Oc2ccccc2NC(=O)CNC(=O)c2cccc3ccccc23)c1,SRB,48 h,GI50,1.29 µM
COc1ccc(-c2ccc(-c3ccc(C(=N)N)nc3)s2)cc1,SRB,,GI50,1.59 µM
O=C1NCCc2[nH]c(-c3ccncc3)cc21,,,IC50,> 10 µM
